Test [1] deals with T1, 5-hydroxytryptamine receptor 1A (Homo sapiens, UniProt P08908).
T1 sequence (P08908 whole entry): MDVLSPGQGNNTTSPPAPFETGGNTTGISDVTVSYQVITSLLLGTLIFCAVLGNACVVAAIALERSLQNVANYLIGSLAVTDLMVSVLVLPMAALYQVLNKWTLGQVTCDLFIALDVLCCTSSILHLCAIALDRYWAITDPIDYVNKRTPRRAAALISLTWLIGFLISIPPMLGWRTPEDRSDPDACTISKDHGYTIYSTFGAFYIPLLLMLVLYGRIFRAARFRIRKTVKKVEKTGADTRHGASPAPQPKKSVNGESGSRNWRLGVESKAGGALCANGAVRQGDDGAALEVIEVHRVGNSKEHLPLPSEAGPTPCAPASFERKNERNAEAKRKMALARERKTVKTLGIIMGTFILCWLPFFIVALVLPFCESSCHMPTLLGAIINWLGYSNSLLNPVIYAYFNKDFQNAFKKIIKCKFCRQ
The test is described as follows: Displacement of [3H]8-OH-DPAT from human recombinant 5HT1A receptor expressed in CHOK1 cell membrane. The class given is cell membranes, CHO-K1. The method, boiled down: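 Radioligand 0.5 nM [3H]8-OH-DPAT with receptor membranes in 0.25 mL 50 mM Tris·HCl pH 7.4, 1 mM EDTA, 2.5 mM MgCl2. Incubated 30 min at 37 °C. Stopped by rapid filtration on GF/C filters presoaked in 0.3% polyethylenimine, then scintillation counted. Nonspecific binding defined with methiothepin.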
A general note: Displacement assays read how much labelled ligand stays bound in the presence of the test substance.

The target of test [2] is 5-hydroxytryptamine receptor 2A (Homo sapiens, UniProt P28223). The test is described as follows: Displacement of [3H]ketanserin from human recombinant 5HT2A receptor expressed in CHOK1 cell membrane. The class given is cell membranes, CHO-K1. The method, boiled down: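 Frozen membranes with 1 nM [3H]ketanserin in 50 mM Tris·HCl pH 7.4. Incubated 15 min at 37 °C. Harvested onto GF/C filters presoaked in 0.05% Brij. Nonspecific binding defined with mianserin.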
Chain of 5-hydroxytryptamine receptor 2A (P28223 whole entry): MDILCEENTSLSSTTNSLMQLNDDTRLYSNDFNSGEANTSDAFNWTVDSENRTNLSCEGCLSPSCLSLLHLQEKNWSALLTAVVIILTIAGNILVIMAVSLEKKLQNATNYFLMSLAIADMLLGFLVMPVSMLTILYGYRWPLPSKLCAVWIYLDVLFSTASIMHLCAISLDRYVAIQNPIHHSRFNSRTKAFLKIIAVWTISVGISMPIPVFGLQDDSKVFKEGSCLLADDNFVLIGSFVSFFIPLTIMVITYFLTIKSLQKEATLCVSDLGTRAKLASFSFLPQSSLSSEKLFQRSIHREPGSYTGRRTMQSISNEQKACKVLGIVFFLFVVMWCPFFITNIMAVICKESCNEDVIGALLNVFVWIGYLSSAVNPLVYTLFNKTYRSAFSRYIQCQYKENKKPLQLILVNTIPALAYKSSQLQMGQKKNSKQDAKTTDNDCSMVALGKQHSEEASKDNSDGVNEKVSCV

For test [3], the target named is T2, 5-hydroxytryptamine receptor 2C (Homo sapiens, UniProt P28335).
T2 sequence (P28335 whole entry): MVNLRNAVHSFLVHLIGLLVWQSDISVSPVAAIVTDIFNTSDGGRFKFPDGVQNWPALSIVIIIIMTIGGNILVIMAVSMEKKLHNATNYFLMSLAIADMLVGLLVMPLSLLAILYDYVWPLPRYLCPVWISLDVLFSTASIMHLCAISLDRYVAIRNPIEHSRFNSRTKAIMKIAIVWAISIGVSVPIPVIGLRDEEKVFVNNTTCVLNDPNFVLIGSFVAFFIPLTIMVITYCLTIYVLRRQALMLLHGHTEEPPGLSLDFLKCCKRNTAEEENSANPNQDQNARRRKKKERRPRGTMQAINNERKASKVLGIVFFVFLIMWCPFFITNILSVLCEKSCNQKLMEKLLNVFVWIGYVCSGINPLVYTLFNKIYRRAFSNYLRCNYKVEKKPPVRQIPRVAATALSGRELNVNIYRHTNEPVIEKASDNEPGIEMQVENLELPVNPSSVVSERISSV
The test is described as follows: Displacement of [3H]mesulergine from human recombinant 5HT2C receptor expressed in CHOK1 cell membrane. The class given is cell membranes, CHO-K1. A digest of the protocol:
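Frozen membranes with 1 nM [3H]mesulergine in 50 mM Tris·HCl pH 7.7 containing 0.1% ascorbic acid and pargyline. Incubated 30 min at 37 °C. Stopped by rapid filtration through GF/C filters presoaked in 1% BSA. Nonspecific binding defined with mianserin.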

Test [4] concerns the target 5-hydroxytryptamine receptor 6 (Homo sapiens, UniProt P50406). The test is described as follows: Displacement of [3H]LSD from human 5HT6 receptor expressed in HeLa cells. Format: cell-based. A digest of the protocol:
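HeLa-cell membranes with 1.8 nM [3H]LSD in 0.25 mL 50 mM Tris·HCl pH 7.4, 10 mM MgCl2, 0.5 mM EDTA. Incubated 60 min at 37 °C. Terminated by filtration through GF/C filters presoaked in 0.3% polyethylenimine. Methiothepin used for nonspecific binding.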

Test [5] addresses 5-hydroxytryptamine receptor 7 (Homo sapiens, UniProt P34969). Nature of the test: Displacement of [3H]LSD from human recombinant 5HT7 receptor expressed in CHO cell membrane. Format: cell membranes. The method, boiled down: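 Membranes incubated with 3 nM [3H]LSD in 0.25 mL 50 mM Tris·HCl pH 7.4, 10 mM MgCl2, 0.5 mM EDTA, 90 min at 27 °C. Filtered on GF/C presoaked in 0.3% PEI and counted. Nonspecific binding with 0.5 uM methiothepin. 7-8 concentrations tested in duplicate, three assays. IC50 from nonlinear regression.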

IC50 data for 28 molecules are collected here from ChEMBL document CHEMBL1150331, “Preparation of piperazine derivatives as 5-HT7 receptor antagonists” (Bioorg Med Chem, 2008).

pIC50: −log10 of the molar value. A value given as a limit tells only on which side of the number the result lay.

Chain of 5-hydroxytryptamine receptor 7 (P34969 whole entry): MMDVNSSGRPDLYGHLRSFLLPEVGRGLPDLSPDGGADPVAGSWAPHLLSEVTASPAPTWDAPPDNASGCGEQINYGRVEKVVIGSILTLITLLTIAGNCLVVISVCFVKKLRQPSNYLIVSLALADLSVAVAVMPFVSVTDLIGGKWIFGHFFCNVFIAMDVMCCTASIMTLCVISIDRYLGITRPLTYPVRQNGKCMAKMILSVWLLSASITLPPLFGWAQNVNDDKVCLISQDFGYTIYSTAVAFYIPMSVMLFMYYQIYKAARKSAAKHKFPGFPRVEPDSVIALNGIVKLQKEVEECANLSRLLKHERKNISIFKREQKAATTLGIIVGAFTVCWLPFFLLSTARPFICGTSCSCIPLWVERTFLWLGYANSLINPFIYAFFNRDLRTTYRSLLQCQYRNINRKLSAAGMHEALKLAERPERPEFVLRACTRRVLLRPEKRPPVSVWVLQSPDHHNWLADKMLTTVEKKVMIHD
Chain of 5-hydroxytryptamine receptor 6 (P50406 whole entry): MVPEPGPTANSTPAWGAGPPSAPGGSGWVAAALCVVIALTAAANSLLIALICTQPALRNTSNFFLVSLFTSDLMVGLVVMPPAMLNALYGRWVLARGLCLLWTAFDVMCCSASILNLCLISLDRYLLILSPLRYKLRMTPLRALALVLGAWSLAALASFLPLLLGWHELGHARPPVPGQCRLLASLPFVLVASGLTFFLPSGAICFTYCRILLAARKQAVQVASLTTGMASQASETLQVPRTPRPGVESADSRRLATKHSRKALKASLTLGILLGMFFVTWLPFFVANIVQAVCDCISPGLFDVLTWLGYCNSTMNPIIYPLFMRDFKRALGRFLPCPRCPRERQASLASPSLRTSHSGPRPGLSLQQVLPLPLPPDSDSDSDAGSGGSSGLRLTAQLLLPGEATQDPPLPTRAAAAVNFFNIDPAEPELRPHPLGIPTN

By pIC50 is commonly meant the IC50 on a negative log10 scale, so that one unit is a factor of ten. As for `COc1ccc(S(=O)(=O)NCCCN2CCN(c3ccccc3OC)CC2)cc1`, the negative-log IC50 (pIC50) in test [1] is 6.57; in test [2] it was 5.29; in test [3] it was 5.01; in test [4], less than 5.00. For `COc1ccc(S(=O)(=O)NCCCN2CCN(c3ccc(Cl)c(Cl)c3)CC2)cc1`, in test [5], the pIC50 is 6.99.

For `O=S(=O)(NCCCN1CCN(Cc2ccccc2)CC1)c1ccccc1`, in test [5], the pIC50 is 6.02. With `COc1ccc(S(=O)(=O)NC(C)CCN2CCN(c3ccccc3OC)CC2)cc1` (stereo not given), the pIC50 in test [5] was 6.24. On the same count and under the same terms, under `COc1cccc(N2CCN(CCCNS(=O)(=O)c3ccc4ccccc4c3)CC2)c1` stands 6.65. Take `COc1ccc(S(=O)(=O)NCCCN2CCN(c3cccc(C(F)(F)F)c3)CC2)cc1`: the pIC50 in test [5] is 7.05; in test [1] it was 7.36; in test [2] it was 6.45; in test [3], 7.24; in test [4] it was 5.55. `COc1ccc(S(=O)(=O)NCCCN2CCN(c3ccc([N+](=O)[O-])cc3)CC2)cc1`: the pIC50 in test [5] is less than 5.00. With `COc1ccc(S(=O)(=O)NCCCN2CCN(c3cccc(OC)c3)CC2)cc1`, in test [5], the pIC50 was 6.47. Same read-out and setting: under `COc1ccc(N2CCN(CCCNS(=O)(=O)c3ccc(OC)cc3)CC2)cc1` stands 5.03. For the molecule `COc1ccc(S(=O)(=O)NCCCN2CCN(c3ccc(F)cc3)CC2)cc1`, the pIC50 in test [5] is 7.33; in test [1], 7.41; in test [2], 7.13; in test [3] it was 5.31; in test [4], less than 5.00. `COc1ccc(N2CCN(CCCNS(=O)(=O)c3ccc4ccccc4c3)CC2)cc1`: the pIC50 in test [5] is 5.49. Same read-out and setting: next, `O=S(=O)(NCCCN1CCN(c2ccccc2F)CC1)c1ccc2ccccc2c1`: 6.85; `O=S(=O)(NCCCN1CCN(Cc2ccccc2)CC1)c1ccc2ccccc2c1`: 6.32. Consider `O=S(=O)(NCCCN1CCN(c2ccc(Cl)c(Cl)c2)CC1)c1ccc2ccccc2c1`, for which the negative-log IC50 (pIC50) in test [5] was 6.91; in test [1], 6.67; in test [2], 7.72; in test [3], 6.67; in test [4], 6.11.

In the case of `COc1ccc(S(=O)(=O)NC(C)CCN2CCN(c3cccc(C(F)(F)F)c3)CC2)cc1` (stereo not given), the negative-log IC50 (pIC50) is 6.97 in test [5]; 7.41 in test [1]; 5.74 in test [2]; 5.87 in test [3]; 5.16 in test [4]. `O=S(=O)(NCCCN1CCN(c2ccc(F)cc2)CC1)c1ccc2ccccc2c1`: in test [5], the negative-log IC50 (pIC50) was 7.28. Still for that read-out and setting: next, `COc1ccc(S(=O)(=O)NCCCN2CCN(C(=O)c3ccco3)CC2)cc1`: less than 5.00. `O=S(=O)(NCCCN1CCN(c2cccc(C(F)(F)F)c2)CC1)c1ccc2ccccc2c1`: the pIC50 in test [5] was 7.92; in test [1], 7.54; in test [2] it was 7.02; in test [3], 7.04; in test [4], 5.71. Regarding `COc1ccc(S(=O)(=O)NC(C)CCN2CCN(c3ccc(F)cc3)CC2)cc1` (stereo not given), the negative-log IC50 (pIC50) in test [5] was 6.43.

Turning to `O=S(=O)(NCCCN1CCN(c2ccc(C(F)(F)F)cc2)CC1)c1ccc2ccccc2c1`, the pIC50 in test [5] is 6.25. Same read-out and setting: next, `COc1ccc(S(=O)(=O)NC(C)CCN2CCN(c3ccccc3)CC2)cc1` (stereo not given): 6.42. Still for that read-out and setting: next, `COc1ccc(S(=O)(=O)NCCCN2CCN(c3ccc(C(C)=O)cc3)CC2)cc1`: less than 5.00; `COc1ccc(S(=O)(=O)NCCCN2CCN(C(=O)OCc3ccccc3)CC2)cc1`: less than 5.00. For the molecule `COc1ccccc1N1CCN(CCCNS(=O)(=O)c2ccc3ccccc3c2)CC1`, the pIC50 in test [5] is 7.70; in test [1] it was 8.34; in test [2], 7.07; in test [3], 6.62; in test [4], 5.58. In the case of `COc1ccc(S(=O)(=O)NCCCN2CCN(c3ccccc3F)CC2)cc1`, the pIC50 in test [5] is 6.54. On the same count and under the same terms, next, `O=S(=O)(NCCCN1CCN(c2ccccc2)CC1)c1ccc2ccccc2c1`: 6.17; `COc1ccc(S(=O)(=O)NCCCN2CCN(c3ccc(C(F)(F)F)cc3)CC2)cc1`: 6.42; `COc1ccc(S(=O)(=O)NCCCN2CCN(c3ccccc3)CC2)cc1`: less than 5.00.
